Laboratory results taken from PubChem BioAssay.
Active and inactive are the calls of the source.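 The calls were made as follows, unless noted: active = viability at or below 10% of carrier control in both of two separate runs; inconclusive = viability at or below 10% in only one of the two runs; inactive = the rest.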

Key:
[1] = Her2 expression decrease, cell viability multiplex – SKBR3 breast tumor cells, AlphaScreen, ATP viability, primary screen (AID 461;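 active = Her2 level under about 52% in both replicate screens, with viability over 70% of control, limit read from the data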;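 as to Her2 level: lower value means less Her2 protein in the cells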;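 as to viability: percent of carrier control wells set as 100% viability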); conditions: SKBR3 Her2 protein level, 18-24 h, measured here: SKBR3 viability, ATP luminescence, at 10 µM
[2] = biological target: Receptor tyrosine-protein kinase erbB-2 (Homo sapiens) (UniProt P04626); test: as above; conditions: 18-24 h, at 10 µM, stronger effect = lower value
[3] = reduced viability of SK-BR-3 breast cancer cells – cell-based, 24 h, human, pilot screen (AID 572); conditions: SK-BR-3 viability, CellTiter-Glo luminescence, at 10 µM, stronger effect = lower value;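 also: compound exposure lasted between 18 and 24 h rather than exactly 24 h; 100% = carrier-treated control wells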
[4] = HUVEC growth inhibition – cell-based, human, primary screen (AID 575;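 active = viability at or below 30% in both replicate assays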;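 also: 100% = median of untreated cell wells with 0.1% DMSO on each plate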); conditions: HUVEC proliferation, CellTiter-Glo luminescence, 72 h; at 10 µM; stronger effect = lower value
Outline: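 Timing: 72 h treatment at 37 °C; material: HUVEC primary cells; technique: CellTiter-Glo luminescence measuring cellular ATP; controls: vehicle and MePR control wells; measure: percent of median DMSO-control luminescence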

[5] = H69AR cell proliferation blockers – human, duplicate replicates, primary screen (AID 580;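 active = viability at or under a set limit in both replicates, limit being median viability minus 3 SD, cut at about 48% in these data, passing the limit was not always enough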;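 also: 100% = mean luminescence of untreated wells and 0% = no signal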); conditions: H69AR lung tumor cells viability, ATP luminescence, 72 h; at 10 µM; stronger effect = lower value
[6] = MRP1 drug-resistance reversers in H69AR cells – cell-based, doxorubicin co-treatment, pilot screen (AID 601;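 active = viability loss from added drug above about 55%, and viability with drug at most 40%, in both replicates, limit read from the data, passing the limit was not always enough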); conditions: CellTiter-Glo, 72 h, at 10 µM; for differential viability (reversal): stronger effect = higher value
[7] = yeast transport mutant growth inhibition pilot in 384-well plates, post-Golgi transport modulator project (AID 636; in the data active = inhibition above about 31%); conditions: absorbance 615 nm, about 18 h, stronger effect = higher value
[8] = growth suppression of yeast trafficking mutant, preliminary HTS, modulators of trafficking downstream of Golgi apparatus project, 1536-format plate, OD 615 nm (AID 637; in the data active = inhibition above about 30%); conditions: yeast transport mutant growth, absorbance 615 nm, 18 h; stronger effect = higher value
[9] = H69AR cells + 2 uM doxorubicin, measured here: viability with 2 uM doxorubicin, stronger effect = lower value
[10] = H69AR cells, compound alone cytotoxicity

Receptor tyrosine-protein kinase erbB-2 (Homo sapiens), sequence (P04626 whole entry, looked up): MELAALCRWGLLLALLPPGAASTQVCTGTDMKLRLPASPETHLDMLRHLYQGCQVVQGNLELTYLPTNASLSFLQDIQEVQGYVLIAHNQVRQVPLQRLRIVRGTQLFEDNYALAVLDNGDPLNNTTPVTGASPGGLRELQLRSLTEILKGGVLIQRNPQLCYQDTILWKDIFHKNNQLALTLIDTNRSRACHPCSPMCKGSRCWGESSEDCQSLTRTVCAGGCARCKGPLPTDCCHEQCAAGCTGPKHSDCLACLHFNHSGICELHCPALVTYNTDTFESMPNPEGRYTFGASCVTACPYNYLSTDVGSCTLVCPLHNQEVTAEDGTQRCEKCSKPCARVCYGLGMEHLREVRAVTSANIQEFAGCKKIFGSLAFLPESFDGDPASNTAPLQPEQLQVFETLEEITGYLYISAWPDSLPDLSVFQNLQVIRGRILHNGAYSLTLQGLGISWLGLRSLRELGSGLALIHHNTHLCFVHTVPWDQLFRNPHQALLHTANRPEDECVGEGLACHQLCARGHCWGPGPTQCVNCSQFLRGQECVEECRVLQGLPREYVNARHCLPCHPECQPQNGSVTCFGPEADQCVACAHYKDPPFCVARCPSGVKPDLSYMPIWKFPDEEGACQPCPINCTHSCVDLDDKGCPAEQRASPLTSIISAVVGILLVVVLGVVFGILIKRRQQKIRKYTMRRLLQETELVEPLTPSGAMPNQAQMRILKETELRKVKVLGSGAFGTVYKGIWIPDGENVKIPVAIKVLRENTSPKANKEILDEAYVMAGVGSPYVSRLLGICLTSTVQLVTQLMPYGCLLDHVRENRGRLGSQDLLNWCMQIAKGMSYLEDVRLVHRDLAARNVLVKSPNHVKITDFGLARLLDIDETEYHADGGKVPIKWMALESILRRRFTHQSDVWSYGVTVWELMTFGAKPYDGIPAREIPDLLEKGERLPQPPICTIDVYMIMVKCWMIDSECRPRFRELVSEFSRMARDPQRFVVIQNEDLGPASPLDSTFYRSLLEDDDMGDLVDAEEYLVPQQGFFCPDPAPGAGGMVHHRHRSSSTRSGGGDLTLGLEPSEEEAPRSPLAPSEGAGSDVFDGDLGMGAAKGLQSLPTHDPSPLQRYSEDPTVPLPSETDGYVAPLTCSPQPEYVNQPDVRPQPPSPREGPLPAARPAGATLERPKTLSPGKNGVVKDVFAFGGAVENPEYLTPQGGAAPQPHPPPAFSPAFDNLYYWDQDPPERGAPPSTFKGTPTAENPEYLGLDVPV

Compound	viability [1]	Her2 level [2]	viability [3]	viability [4]	viability [5]	differential viability (reversal) ([6]; H69AR cells + 2 uM doxorubicin)	viability [6, 9]	viability [6, 10]	inhibition [7]	inhibition [8]
COC(=O)c1ccc(NC(=O)CN2CCN(c3ccc(Cl)cc3)CC2)cc1	96.5%	100% (inactive)	96.5% (inactive)	104% (inactive)	96.1% (inactive)	-0.5% (inactive)	96.6%	96.1%	0.13% (inactive)	12.9% (inactive)
CCOC(=O)CSc1nnc(-c2cccnc2)n1Cc1ccccc1	91.5%	108% (inactive)	91.5% (inactive)	106% (inactive)	96.4% (inactive)	0.125% (inactive)	96.2%	96.4%	1.45% (inactive)	-12.3% (inactive)
COc1ccccc1C(=O)n1nc(-c2ccccc2)nc1N	91%	90% (inactive)	91% (inactive)	110% (inactive)	87.9% (inactive)	-2.62% (inactive)	90.5%	87.9%	-3.29% (inactive)	3.77% (inactive)
O=C(OC1CCOC1=O)c1ccc2ccccc2n1 (stereo not given)	98.5%	85% (inactive)	98.5% (inactive)	101% (inactive)	102% (inactive)	9.04% (inactive)	93.4%	102%	-6.93% (inactive)	1.75% (inactive)
COc1ccc(OC)c(C2C(C#N)=C(N)Oc3cc(C)[nH]c(=O)c32)c1 (stereo not given)	92%	84.5% (inactive)	92% (inactive)	83.8% (inactive)	99.5% (inactive)	0.505% (inactive)	99%	99.5%	-3.87% (inactive)	0.49% (inactive)
O=C1C2CC=C(Cl)CC2C(=O)N1c1ncn[nH]1 (stereo not given)	86.5%	96% (inactive)	86.5% (inactive)	106% (inactive)	103% (inactive)	2.85% (inactive)	101%	103%	0.27% (inactive)	-5.32% (inactive)
C=CCSc1nc(N)c(C(=O)Nc2ccccc2C)cc1C(N)=O	93%	121% (inactive)	93% (inactive)	99.9% (inactive)	87.4% (inactive)	-2.21% (inactive)	89.6%	87.4%	4.42% (inactive)	4.67% (inactive)
CCSc1nnc(NC(=O)c2ccc(C)o2)s1	96.5%	98.5% (inactive)	96.5% (inactive)	105% (inactive)	116% (inactive)	18.2% (inactive)	97.4%	116%	-4.13% (inactive)	-5.32% (inactive)
O=c1c2c(nc3nc(COc4ccccc4)[nH]n13)CCC2	103%	103% (inactive)	103% (inactive)	99.5% (inactive)	101% (inactive)	10.9% (inactive)	90.2%	101%	-4.8% (inactive)	3.23% (inactive)
COc1ccc(C)cc1NCc1cccc(OC)c1OC	75.5%	90.5% (inactive)	75.5% (inactive)	87.2% (inactive)	102% (inactive)	-6.87% (inactive)	109%	102%	-5.41% (inactive)	-6.39% (inactive)
O=C(NCc1cccs1)C1CCCN(c2ncccn2)C1 (stereo not given)	104%	89.5% (inactive)	104% (inactive)	105% (inactive)	94.8% (inactive)	8.86% (inactive)	85.9%	94.8%	-2.4% (inactive)	-1.94% (inactive)
CCc1cccc2c(=O)c(C(=O)NCCN3CCOCC3)c[nH]c12	104%	113% (inactive)	104% (inactive)	102% (inactive)	108% (inactive)	18.2% (inactive)	90%	108%	-5.47% (inactive)	1.29% (inactive)
COc1ccc(S(=O)(=O)N(C)c2ccc(C(=O)N3CCOCC3)cc2)cc1	79.5%	89.5% (inactive)	79.5% (inactive)	94.4% (inactive)	95.2% (inactive)	3.61% (inactive)	91.5%	95.2%	-0.92% (inactive)	1.8% (inactive)
O=C(O)COc1ccc2occ(C(=O)c3ccccc3)c2c1	102%	95.5% (inactive)	102% (inactive)	100% (inactive)	93.9% (inactive)	1.01% (inactive)	92.9%	93.9%	-3.55% (inactive)	7.21% (inactive)
CCOc1ccc(C(c2nnnn2Cc2ccccc2)N2CCN(C(=O)c3ccco3)CC2)cc1 (stereo not given)	92.5%	106% (inactive)	92.5% (inactive)	85.8% (inactive)	98.3% (inactive)	-4.47% (inactive)	103%	98.3%	0.53% (inactive)	-1.9% (inactive)
COc1ccc(CCNC(=O)C2=COCCO2)cc1	126%	94% (inactive)	126% (inactive)	109% (inactive)	108% (inactive)	4.46% (inactive)	104%	108%	-6.58% (inactive)	-5.08% (inactive)

Compound	viability [1]	Her2 level [2]	viability [3]	viability [4]	viability [5]	differential viability (reversal) ([6]; H69AR cells + 2 uM doxorubicin)	viability [6, 9]	viability [6, 10]	inhibition [7]	inhibition [8]
CCOC(=O)N1CCN(c2c(N3CCN(c4ccccn4)CC3)c(=O)c2=O)CC1	104%	103% (inactive)	104% (inactive)	95.4% (inactive)	92.5% (inactive)	9.85% (inactive)	82.6%	92.5%	-2.67% (inactive)	-2.79% (inactive)
Cc1ccc2c(c1)-c1cc(C)nn1C(c1ccc3c(c1)OCO3)N2 (stereo not given)	100%	100% (inactive)	100% (inactive)	54% (inactive)	87.2% (inactive)	-11.2% (inactive)	98.4%	87.2%	-2.76% (inactive)	-3.55% (inactive)
CCCNC(=O)c1ccccc1C(=O)NCCC	93.5%	88.5% (inactive)	93.5% (inactive)	103% (inactive)	90.5% (inactive)	-4.96% (inactive)	95.5%	90.5%	4.16% (inactive)	18.9% (inactive)
Cc1ccc(-c2cn3nc(C)c(C)nc3n2)cc1	106%	94% (inactive)	106% (inactive)	75.4% (inactive)	85.5% (inactive)	4% (inactive)	81.5%	85.5%	-4.93% (inactive)	0% (inactive)
O=C(O)C1C2CCC(O2)C1C(=O)NCCC1=CCCCC1 (stereo not given)	78.5%	118% (inactive)	78.5% (inactive)	34.2% (inactive)	57.8% (inactive)	-9.07% (inactive)	66.8%	57.8%	0% (inactive)	0.5% (inactive)
N#CC1(c2ccccc2)CCC(=NO)CC1 (stereo not given)	106%	91.5% (inactive)	106% (inactive)	90.2% (inactive)	98.1% (inactive)	1.23% (inactive)	96.8%	98.1%	-3.7% (inactive)	-2.06% (inactive)
O=C(c1cc(S(=O)(=O)N2CCOCC2)ccc1F)N1CCCc2ccccc21	99%	87% (inactive)	99% (inactive)	102% (inactive)	90.9% (inactive)	-3.44% (inactive)	94.3%	90.9%	0.64% (inactive)	-2.83% (inactive)
c1ccc(Cc2ccc(OCCn3cncn3)cc2)cc1	84%	108% (inactive)	84% (inactive)	98.6% (inactive)	95% (inactive)	14.6% (inactive)	80.4%	95%	-3.92% (inactive)	-7.38% (inactive)
COc1ccc(C2(C(=O)N3CCCC3)CCOCC2)cc1OC	88.5%	126% (inactive)	88.5% (inactive)	82.2% (inactive)	97.2% (inactive)	9.43% (inactive)	87.8%	97.2%	3.21% (inactive)	-11% (inactive)
COc1cc(OC)c(-c2nn3c(C4CCCCC4)nnc3s2)cc1OC	102%	116% (inactive)	102% (inactive)	80.8% (inactive)	77.5% (inactive)	-2% (inactive)	79.5%	77.5%	-0.52% (inactive)	2.3% (inactive)
COc1ccc(-c2cc3n(n2)CCc2nc4ccccc4n2-3)cc1	95.5%	70% (inactive)	95.5% (inactive)	87% (inactive)	93.3% (inactive)	6.67% (inactive)	86.7%	93.3%	-5.2% (inactive)	0.48% (inactive)
O=C(Nc1ccc(F)cc1)c1cccc2c1C(=O)N(Cc1ccccn1)C2	95.5%	90% (inactive)	95.5% (inactive)	87.5% (inactive)	96% (inactive)	16.1% (inactive)	79.9%	96%	-0.92% (inactive)	-3.06% (inactive)
CN1C(=O)C(CC(=O)N2CCN(C(c3ccccc3)c3ccccc3)CC2)N(C)C1=O (stereo not given)	90.5%	83% (inactive)	90.5% (inactive)	89.1% (inactive)	81.9% (inactive)	-14% (inactive)	95.9%	81.9%	0.26% (inactive)	-3.67% (inactive)
COc1cc(NC(=O)Cc2cccs2)ccc1-n1cnnn1	97%	95.5% (inactive)	97% (inactive)	97% (inactive)	102% (inactive)	7.88% (inactive)	94.4%	102%	-6.13% (inactive)	1.29% (inactive)
COc1ccc2nc(C)cc(N3CCOCC3)c2c1	128%	101% (inactive)	128% (inactive)	101% (inactive)	93.1% (inactive)	-3.77% (inactive)	96.9%	93.1%	-3.68% (inactive)	9.67% (inactive)
COC(=O)C1=C(C)NC(=O)C1(NC(=O)c1cccnc1)C(F)(F)F (stereo not given)	126%	96.5% (inactive)	126% (inactive)	99.4% (inactive)	103% (inactive)	14% (inactive)	88.7%	103%	-2.5% (inactive)	0.55% (inactive)
